Experimental findings from ChEMBL document CHEMBL1687889, “Antitumor agents. 284. New desmosdumotin B analogues with bicyclic B-ring as cytotoxic and antitubulin agents” (J Med Chem, 2011) are described below.

Assay [1] relates to HepG2. The assay is described as follows: Antiproliferative activity against human HepG2 cells at 20 ug/ml after 3 days by sulforhodamine B assay. It counts as functional, cell-based.
The subject of another assay is KB. Briefly: Antiproliferative activity against human KB cells after 3 days by sulforhodamine B assay. Format: functional. As to conditions: 72 h. In outline:
(§1)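 Cells grown in RPMI-1640 with 25 mM HEPES, 0.25% sodium bicarbonate, 10% FBS and 100 μg/mL kanamycin. Exposed to compound for 3 days, with at most 0.5% v/v DMSO. Attached cells fixed in cold 50% TCA, stained with 0.4% sulforhodamine B, and the bound dye solubilized. A562 read. GI50 is the concentration giving a 50% absorbance drop versus untreated cells.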

Assay [2] concerns MCF7. The assay is described as follows: Antiproliferative activity against human MCF7 cells at 20 ug/ml after 3 days by sulforhodamine B assay. Format: functional, cell-based.
Assay [3] concerns PC-3. Briefly: Antiproliferative activity against human PC3 cells after 3 days by sulforhodamine B assay. Conditions: PC-3, 72 h. It counts as functional.
Another assay concerns A549. The assay is described as follows: Antiproliferative activity against human A549 cells after 3 days by sulforhodamine B assay. Conditions: A549, 72 h. It counts as functional. In outline: as §1
The next assay concerns HCT-8. Briefly: Antiproliferative activity against human HCT8 cells after 3 days by sulforhodamine B assay. As to conditions: HCT-8, 72 h. It counts as functional. In outline: as §1
For assay [4], the system named is HepG2. The assay is described as follows: Antiproliferative activity against human HepG2 cells after 3 days by sulforhodamine B assay. As to conditions: HepG2, 72 h. It counts as functional. In outline: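 Sulforhodamine B assay over 3 days in culture, with at most 0.5% v/v DMSO. Attached cells fixed in cold 50% TCA, stained with 0.4% SRB, and the dye solubilized. Absorbance read at 562 nm. GI50 is the concentration causing a 50% fall in absorbance relative to untreated cells.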

Assay [5] can be described thus: Antiproliferative activity against human KBVIN cells after 3 days by sulforhodamine B assay. It counts as functional. Conditions: 72 h. In outline: as §1
The subject of another assay is DU-145. Briefly: Antiproliferative activity against human DU145 cells after 3 days by sulforhodamine B assay. As to conditions: DU-145, 72 h. It counts as functional.
For assay [6], the system named is MCF7. Briefly: Antiproliferative activity against human MCF7 cells after 3 days by sulforhodamine B assay. It counts as functional. As to conditions: MCF7, 72 h.
The test system of assay [7] is PC-3. Briefly: Antiproliferative activity against human PC3 cells at 20 ug/ml after 3 days by sulforhodamine B assay. Format: functional, cell-based.
Assay [8] is described as follows: Inhibition of tubulin assembly after 20 mins by turbidimetric assay. As to conditions: read-out: IC50. In outline:
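Turbidimetry at 350 nm. 10 μM (1.0 mg/mL) tubulin preincubated with compound for 15 min at 30 °C without GTP, then chilled, and 0.4 mM GTP added. Turbidity followed for 20 min at 30 °C after a temperature jump from 0 °C. IC50 is the concentration halving the turbidity increase relative to control.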

Assay [9] in a line: Displacement of [3H]colchicine from tubulin at 5 uM for 10 mins. In outline:
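1.0 μM tubulin incubated with 5.0 μM [3H]colchicine and 5.0 μM inhibitor for 10 min at 37 °C, when control samples reach about 40–60% of maximal colchicine binding. Result given as percent inhibition of colchicine binding.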

Active and inactive are the calls of the source. The rule behind the calls is not given here. Where only a bound is given, the exact number is not on record here.

Take `CCCC1=C(O)c2c(oc(-c3cccc4ccccc34)cc2=O)C(CCC)(CCC)C1=O`: the outcome in the assay with HepG2 [1] and in the assay on MCF7 [2] was inactive. Further, the GI50 with KB came out at 18.6 µM; with PC-3 [3], 17.4 µM; in the assay with A549, 23.3 µM; in the assay with HCT-8, 23.3 µM.

Consider `CCC1=C(O)c2c(oc(-c3cccc4ccsc34)cc2=O)C(CC)(CC)C1=O`, for which the GI50 worked out at 2.49 µM in the assay on KB; 1.9 µM in the assay on HepG2 [4]; 3.81 µM in the assay on PC-3 [3]; 5.84 µM in the assay with A549; 11.2 µM with HCT-8; 0.94 µM in [5]. The same compound displayed a GI50 in the assay with DU-145 of 0.74 µM.

As for `CCC1=C(O)c2c(oc(-c3cc4ccccc4o3)cc2=O)C(CC)(CC)C1=O`, the GI50 in the assay on KB turned out to be 14.8 µM; with HepG2 [4], 15.1 µM; in the assay with PC-3 [3], 5.82 µM; in the assay on A549, 17.2 µM; in the assay on HCT-8, 5.82 µM; in assay [5], 14.6 µM. The outcome with MCF7 [2] was inactive.

Regarding `CCC1=C(O)c2c(oc(-c3cccc4ccccc34)c(Br)c2=O)C(CC)(CC)C1=O`, the GI50 amounted to 24.6 µM in the assay with MCF7 [6]; 6.41 µM with KB; 25.6 µM with A549; 13.9 µM in the assay on HCT-8; 12 µM in [5]. In addition, the result in the assay on HepG2 [1] and with PC-3 [7] was inactive.

With `CCC1=C(O)c2c(oc(-c3csc4ccc(C)cc34)cc2=O)C(CC)(CC)C1=O`, the GI50 in the assay with KB was 53.9 µM; in the assay with HepG2 [4], more than 98 µM; with PC-3 [3] it was more than 98 µM; in the assay on A549 it was more than 98 µM; in the assay with HCT-8 it was 93.1 µM; in assay [5], more than 98 µM. For the same compound, the GI50 in the assay on DU-145 is more than 98 µM.

In the case of `CCC1=C(O)c2c(oc(-c3c(C)sc4ccccc34)cc2=O)C(CC)(CC)C1=O`, the GI50 in the assay with KB amounted to 0.61 µM; with HepG2 [4], 2.03 µM; in the assay with PC-3 [3], 90.7 µM; in the assay with A549 it was 1.35 µM; with HCT-8, 2.7 µM; in assay [5], 0.76 µM. Further, the GI50 in the assay on DU-145 amounted to 3.92 µM. In addition, the IC50 in assay [8] worked out at 3.4 µM. The same compound had an inhibition in assay [9] of 38%.

In the case of `CCC1=C(O)c2c(oc(-c3c(O)ccc4sccc34)cc2=O)C(CC)(CC)C1=O`, the GI50 in the assay with KB is 0.76 µM; in the assay on HepG2 [4], 1.02 µM; in the assay on PC-3 [3], 21.5 µM; in the assay with A549, 3.17 µM; with HCT-8 it was 3.66 µM; in [5], 0.78 µM. This compound had a 50% growth inhibitory concentration (GI50) in the assay on DU-145 of 1.12 µM. For the same compound, the IC50 in assay [8] was found to be 3.4 µM. The compound further registered an inhibition in assay [9] of 52%.

Take `CCC1=C(O)c2c(oc(-c3sc4ccccc4c3C)cc2=O)C(CC)(CC)C1=O`: the 50% growth inhibitory concentration (GI50) (in the assay with KB; in the assay on HepG2 [4]; with PC-3 [3]; in the assay on A549; in the assay on HCT-8; in [5]) was more than 25 µM in each case. In the assay with DU-145, this compound had a GI50 of more than 25 µM.

For the compound `CCC1=C(O)c2c(oc(-c3ccc4sccc4c3)cc2=O)C(CC)(CC)C1=O`, the GI50 in the assay with KB is 11.2 µM; in the assay on HepG2 [4], more than 25 µM; in the assay on PC-3 [3], more than 25 µM; with A549 it was more than 25 µM; with HCT-8, more than 25 µM; in assay [5], more than 25 µM. For the same compound, it took 10.4 µM to inhibit growth in the assay with DU-145 by half (GI50).

Regarding `CCC1=C(O)c2c(oc(-c3csc4ccc(Br)cc34)cc2=O)C(CC)(CC)C1=O`, the GI50 with KB is 26.4 µM; in the assay with HepG2 [4], 30.6 µM; in the assay on PC-3 [3], 38 µM; in the assay on A549, 42.2 µM; with HCT-8 it was 42.2 µM; in assay [5], 10.6 µM. In the assay on DU-145, this compound returned a GI50 of 31.7 µM.

On to `CCC1=C(O)c2c(oc(-c3c(OC)ccc4sccc34)cc2=O)C(CC)(CC)C1=O`, for which the GI50 in the assay with KB came to 11.3 µM; in the assay on HepG2 [4] it was 24.8 µM; in the assay on PC-3 [3] it was 51.9 µM; in the assay with A549, 66 µM; in the assay with HCT-8, 19.6 µM; in assay [5] it was 11.1 µM. Moreover, the GI50 in the assay with DU-145 is 21.5 µM.
